In paper PMC5008228 (Journal of Parkinson's Disease, 2016):
Values joined by “and” are separate entries in the source; they are usually repeats but may differ in a detail not shown here. Equal values may be shown once. “Also recorded” adds a separate entry of the source.

How the values were obtained:
total tau = test: Neurodegenerative disease magnetic bead panel, total tau and p-tau181; format: in vivo, human
DJ-1 = test: Neurodegenerative disease magnetic bead panel, DJ-1; format: in vivo, human
Aβ40 = test: Neurodegenerative disease magnetic bead panel, Aβ40; format: in vivo, human
[1] = test system: Neuron Specific Enolase (NSE); test: Neurodegenerative disease magnetic bead panel, NSE; format: in vivo, human; details: 6 months
PDD or DLB participants [2] = test: Scales for Outcomes in Parkinson's disease-Cognition; format: in vivo, human; details: for SCOPA-Cog (**/43) score: individual participants; for Average increase in SCOPA-Cog: six months compared to baseline
[3] = Nilotinib pharmacokinetics in plasma by mass spectrometry; format: in vivo; details: human, po, unbound Nilotinib; for AUC: Plasma AUC; for Cmax: Plasma Cmax
Aβ42 = test: Neurodegenerative disease magnetic bead panel, Aβ42; format: in vivo, human; details: 150 mg group
PDD or DLB participants [4] = test: Safety and tolerability, adverse events; format: in vivo, human
PDD or DLB participants [5] = test: Laboratory blood chemistry; format: in vivo, human; details: 150 mg group
How it was run: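 PDD or DLB participants (n = 5 at 150 mg, n = 7 at 300 mg) took oral doses daily for 24 weeks. Blood chemistry (lipids, phosphate, bilirubin, electrolytes, lipase, α-amylase, ALT, AST) plus CBC with differential were drawn every two weeks for the first two months, then monthly. EKGs and physical/neurological exams were done at the same visits.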

homovanillic acid (HVA) = test: HVA measurement by ELISA; format: in vivo, human
PDD or DLB participants [6] = test: Mini Mental State Examination; format: in vivo, human; details: for MMSE score: individual participants; for Average increase in MMSE: six months (24-week) compared to baseline
S100B = test: Neurodegenerative disease magnetic bead panel, S100B; format: in vivo, human

With `Cc1cn(-c2cc(NC(=O)c3ccc(C)c(Nc4nccc(-c5cccnc5)n4)c3)cc(C(F)(F)F)c2)cn1` [Nilotinib] the “CSF total tau vs baseline” value (total tau; 150 mg group, 2 months) was “significantly reduced”, the “CSF total tau vs baseline” value (total tau; 300 mg group, 6 months) was “significantly reduced” and the “CSF DJ-1” value (DJ-1; 150 mg group) was “trended towards a decrease”. For the same compound, the “CSF DJ-1 vs baseline” value (DJ-1; 300 mg group, six months) was “significantly reduced”, the “CSF Aβ40” value (Aβ40; 150 mg group) was “No changes” and the “CSF Aβ40 vs baseline” value (Aβ40; 300 mg group, 6 months) was “significantly reduced”. The “CSF NSE level vs baseline” value ([1]; 150 mg group) was “significantly reduced”, the “CSF NSE level vs baseline” value ([1]; 300 mg group) was “significantly reduced” and the “SCOPA-Cog (**/43) score, AVG” value (PDD or DLB participants [2]; 150 mg oral daily, Week-8, group AVG (Screening AVG 9.4)) was 10. For the same compound, the “SCOPA-Cog (**/43) score” value (PDD or DLB participants [2]; 150 mg oral daily, Week-8) was 5 and 0 and 4 and 23 and 18, the “SCOPA-Cog (**/43) score, AVG” value (PDD or DLB participants [2]; 150 mg oral daily, Week-20, group AVG (Screening AVG 9.4)) was 9.6 and the “SCOPA-Cog (**/43) score” value (PDD or DLB participants [2]; 150 mg oral daily, Week-20) was 3 and 1 and 0 and 26 and 18. For the same compound, the “SCOPA-Cog (**/43) score, AVG” value (PDD or DLB participants [2]; 150 mg oral daily, Week-24, group AVG (Screening AVG 9.4)) was 11.25, the “SCOPA-Cog (**/43) score” value (PDD or DLB participants [2]; 150 mg oral daily, Week-24) was 4 and 0 and 23 and 18 and the “Average increase in SCOPA-Cog” value (PDD or DLB participants [2]; 150 mg oral daily) was 1.85 points. For the same compound, the “SCOPA-Cog (**/43) score, AVG” value (PDD or DLB participants [2]; 300 mg oral daily, Week-8, group AVG (Screening AVG 10.33)) was 12.17, the “SCOPA-Cog (**/43) score” value (PDD or DLB participants [2]; 300 mg oral daily, Week-8) was 22 and 30 and 11 and 9 and 0 and 1 and the “SCOPA-Cog (**/43) score, AVG” value (PDD or DLB participants [2]; 300 mg oral daily, Week-20, group AVG (Screening AVG 10.33)) was 13.3. The “SCOPA-Cog (**/43) score” value (PDD or DLB participants [2]; 300 mg oral daily, Week-20) was 21 and 30 and 19 and 10 and 0, the “SCOPA-Cog (**/43) score, AVG” value (PDD or DLB participants [2]; 300 mg oral daily, Week-24, group AVG (Screening AVG 10.33)) was 12.33 and the “SCOPA-Cog (**/43) score” value (PDD or DLB participants [2]; 300 mg oral daily, Week-24) was 22 and 31 and 10 and 0 and 1. The “Average increase in SCOPA-Cog” value (PDD or DLB participants [2]; 300 mg oral daily) was 2 points, the AUC ([3]; 150 mg, 150 mg oral) was 157 ng·h/mL and the Cmax ([3]; 150 mg, 150 mg oral) was 55 nM. The AUC ([3]; 300 mg, 300 mg oral) was 232 ng·h/mL, the Cmax ([3]; 300 mg, 300 mg oral) was 86 nM and the “CSF Aβ42” value (Aβ42) was “No changes”. For the same compound, the “Serious adverse events (one participant each)” value (PDD or DLB participants [4]; 150 mg group, n = 5) was “hospitalized with pneumonia and UTI”, the “Serious adverse events (one participant each)” value (PDD or DLB participants [4]; 300 mg group, n = 7) was “withdrawn at week 4 and diagnosed with myocardial infarct and left bundle block; also recorded: hospitalized with urinary tract infection (UTI)” and the Safety and tolerability (PDD or DLB participants [4]; once daily oral 150 mg or 300 mg, subjects with PDD or DLB) was “may be safe and tolerated”. The “AEs below normal range of alanine aminotransferase (ALT) level (<100%)” value (PDD or DLB participants [5]) was “three”, the “CSF homovanillic acid (HVA) vs baseline” value (homovanillic acid (HVA); 150 mg group, 2 months, t-test) was “significantly increased” and the “CSF homovanillic acid (HVA) vs baseline” value (homovanillic acid (HVA); 150 mg group, 6 months) was “remained elevated (non-significant)”. For the same compound, the “CSF homovanillic acid (HVA) vs baseline” value (homovanillic acid (HVA); 300 mg group, 6 months) was “significantly increased”, the “MMSE score, AVG” value (PDD or DLB participants [6]; 300 ng (sub-heading as printed) oral daily, Week-4, group AVG (Screening AVG 17)) was 20.3 and the MMSE score (PDD or DLB participants [6]; 300 ng (sub-heading as printed) oral daily, Week-4) was 27 and 28 and 24 and 5 and 10. For the same compound, the “MMSE score, AVG” value (PDD or DLB participants [6]; 300 ng (sub-heading as printed) oral daily, Week-8, group AVG (Screening AVG 17)) was 18.1, the MMSE score (PDD or DLB participants [6]; 300 ng (sub-heading as printed) oral daily, Week-8) was 28 and 23 and 24 and 2 and 8 and the MMSE score (PDD or DLB participants [6]; 300 ng (sub-heading as printed) oral daily, Week-12) was 29 and 26 and 25 and 28 and 1 and 6. The MMSE score (PDD or DLB participants [6]; 300 ng (sub-heading as printed) oral daily, Week-16) was 27 and 29 and 25 and 14 and 6 and 12, the MMSE score (PDD or DLB participants [6]; 300 ng (sub-heading as printed) oral daily, Week-20) was 26 and 30 and 25 and 24 and 2 and 6 and the MMSE score (PDD or DLB participants [6]; 300 ng (sub-heading as printed) oral daily, Week-24) was 28 and 30 and 25 and 26 and 5 and 9. For the same compound, the “MMSE score, AVG” value (PDD or DLB participants [6]; 150 mg oral daily, Week-4, group AVG (Screening AVG 15.4)) was 17.4, the MMSE score (PDD or DLB participants [6]; 150 mg oral daily, Week-4) was 20 and 0 and 11 and 28 and the “MMSE score, AVG” value (PDD or DLB participants [6]; 150 mg oral daily, Week-8, group AVG (Screening AVG 15.4)) was 18. The MMSE score (PDD or DLB participants [6]; 150 mg oral daily, Week-8) was 22 and 1 and 11 and 29 and 27, the “MMSE score, AVG” value (PDD or DLB participants [6]; 150 mg oral daily, Week-12, group AVG (Screening AVG 15.4)) was 18 and the MMSE score (PDD or DLB participants [6]; 150 mg oral daily, Week-12) was 21 and 1 and 11 and 29 and 28. The “MMSE score, AVG” value (PDD or DLB participants [6]; 150 mg oral daily, Week-16, group AVG (Screening AVG 15.4)) was 18.6, the MMSE score (PDD or DLB participants [6]; 150 mg oral daily, Week-16) was 26 and 1 and 8 and 30 and 28 and the “MMSE score, AVG” value (PDD or DLB participants [6]; 150 mg oral daily, Week-20, group AVG (Screening AVG 15.4)) was 18.4. The MMSE score (PDD or DLB participants [6]; 150 mg oral daily, Week-20) was 26 and 1 and 10 and 30 and 25, the “MMSE score, AVG” value (PDD or DLB participants [6]; 150 mg oral daily, Week-24, group AVG (Screening AVG 15.4)) was 19.25 and the MMSE score (PDD or DLB participants [6]; 150 mg oral daily, Week-24) was 23 and 2 and 29. For the same compound, the “Average increase in MMSE” value (PDD or DLB participants [6]; 150 mg oral daily) was 3.85 points, the “Average increase in MMSE” value (PDD or DLB participants [6]; 300 mg oral daily) was 3.5 points and the “CSF S100B level” value (S100B; 150 mg group) was “gradually reduced”. For the same compound, the “CSF S100B level” value (S100B; 300 mg group) was “gradually reduced”.
